The target of one data set is T1, Cytochrome P450 1A2 (Homo sapiens, UniProt P05177).
T1 sequence (P05177 whole entry): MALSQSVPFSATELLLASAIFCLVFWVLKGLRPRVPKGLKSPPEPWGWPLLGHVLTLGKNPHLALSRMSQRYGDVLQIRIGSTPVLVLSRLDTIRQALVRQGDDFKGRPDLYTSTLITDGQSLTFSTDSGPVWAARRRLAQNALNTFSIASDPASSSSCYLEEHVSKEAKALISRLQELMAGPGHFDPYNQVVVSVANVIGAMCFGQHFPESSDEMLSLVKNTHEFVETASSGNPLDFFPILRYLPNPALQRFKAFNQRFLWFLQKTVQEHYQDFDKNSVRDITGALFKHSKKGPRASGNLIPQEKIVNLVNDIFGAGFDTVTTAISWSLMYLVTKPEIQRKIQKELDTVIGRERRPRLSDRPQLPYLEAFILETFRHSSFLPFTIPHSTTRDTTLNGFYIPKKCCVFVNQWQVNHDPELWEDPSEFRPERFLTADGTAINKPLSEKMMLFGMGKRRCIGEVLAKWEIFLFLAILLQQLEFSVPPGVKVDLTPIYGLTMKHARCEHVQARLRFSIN
The data set can be described thus: Inhibition of CYP1A2 (unknown origin). It is filed as ADME.

The next data set deals with Cytochrome P450 2C19 (Homo sapiens, UniProt P33261). Put plainly: Inhibition of CYP2C19 (unknown origin). It is filed as ADME. The following applies: human.
Sequence of Cytochrome P450 2C19 (P33261 whole entry): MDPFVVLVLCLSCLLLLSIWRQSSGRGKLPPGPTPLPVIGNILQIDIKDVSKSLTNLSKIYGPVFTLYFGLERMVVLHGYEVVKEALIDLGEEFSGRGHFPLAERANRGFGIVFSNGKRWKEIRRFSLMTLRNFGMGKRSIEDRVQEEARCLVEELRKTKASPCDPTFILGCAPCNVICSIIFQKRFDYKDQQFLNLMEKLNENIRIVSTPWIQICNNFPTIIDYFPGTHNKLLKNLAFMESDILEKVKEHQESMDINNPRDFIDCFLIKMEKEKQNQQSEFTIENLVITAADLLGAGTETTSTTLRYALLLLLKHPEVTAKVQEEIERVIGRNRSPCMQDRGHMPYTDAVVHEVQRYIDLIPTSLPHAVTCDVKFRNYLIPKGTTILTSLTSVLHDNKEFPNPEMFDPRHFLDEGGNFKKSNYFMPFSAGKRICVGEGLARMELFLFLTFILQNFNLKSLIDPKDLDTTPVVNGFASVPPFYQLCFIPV
Data set [1] addresses Muscarinic acetylcholine receptor M3 (Homo sapiens, UniProt P20309). The data set can be described thus: Antagonist activity at mAChR M3 in human CCRF-CEM cells assessed as inhibition of acetylcholine-mediated calcium flux incubated for 25 mins followed by acetylcholine stimulation measured for 90 secs. It is filed as functional, cell-based.
Data set [2] is described as follows: Metabolic stability in mouse liver microsomes assessed as parent compound remaining. The data set is classed as ADME, microsome.
The target of another data set is Cytochrome P450 2C9 (Homo sapiens, UniProt P11712). The data set can be described thus: Inhibition of CYP2C9 (unknown origin). It is filed as ADME.
Sequence of Cytochrome P450 2C9 (P11712 whole entry): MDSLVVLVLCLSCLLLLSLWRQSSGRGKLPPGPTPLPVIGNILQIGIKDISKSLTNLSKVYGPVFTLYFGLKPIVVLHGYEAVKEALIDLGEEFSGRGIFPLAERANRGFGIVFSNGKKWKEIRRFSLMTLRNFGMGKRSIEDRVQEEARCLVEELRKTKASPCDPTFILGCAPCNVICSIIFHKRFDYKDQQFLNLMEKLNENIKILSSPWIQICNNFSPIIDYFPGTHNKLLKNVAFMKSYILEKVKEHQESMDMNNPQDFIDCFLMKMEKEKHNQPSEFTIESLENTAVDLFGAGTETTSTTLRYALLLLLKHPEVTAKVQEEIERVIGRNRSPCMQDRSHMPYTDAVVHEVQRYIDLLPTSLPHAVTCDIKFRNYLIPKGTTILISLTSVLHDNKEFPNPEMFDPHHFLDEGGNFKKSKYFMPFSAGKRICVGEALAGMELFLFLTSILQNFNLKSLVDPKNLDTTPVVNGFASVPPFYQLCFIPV
Data set [3] is described as follows: Permeability of the compound in pH 7.4 buffer after 4 hrs by PAMPA. The data set is classed as ADME. The conditions noted are these: read-out: permeability. The essentials: (§1)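 Parallel artificial membrane permeability assay (PAMPA) for passive transcellular permeability, run at pH 7.4 and at pH 5.5, with permeability reported in nm/s.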
A further data set has as its target T2, Cytochrome P450 2B6 (Homo sapiens, UniProt P20813).
T2 sequence (P20813 whole entry): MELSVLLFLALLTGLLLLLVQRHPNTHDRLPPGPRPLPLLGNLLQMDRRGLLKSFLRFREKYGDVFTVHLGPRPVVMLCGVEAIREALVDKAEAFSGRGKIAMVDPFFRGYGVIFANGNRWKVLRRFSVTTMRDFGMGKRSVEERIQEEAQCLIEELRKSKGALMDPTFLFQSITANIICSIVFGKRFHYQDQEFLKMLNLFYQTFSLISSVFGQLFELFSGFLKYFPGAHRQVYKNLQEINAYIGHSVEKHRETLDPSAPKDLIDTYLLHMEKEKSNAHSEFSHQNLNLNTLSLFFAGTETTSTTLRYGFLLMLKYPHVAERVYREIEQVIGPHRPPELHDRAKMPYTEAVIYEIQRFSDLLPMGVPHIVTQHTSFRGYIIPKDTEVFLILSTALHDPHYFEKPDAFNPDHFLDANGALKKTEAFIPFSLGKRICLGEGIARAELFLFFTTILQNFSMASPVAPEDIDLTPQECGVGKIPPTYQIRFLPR
The data set can be described thus: Inhibition of CYP2B6 (unknown origin). It is filed as ADME.

The nature of data set [4]: Metabolic stability in human liver microsomes assessed as parent compound remaining. It is filed as ADME, microsome. (In general: Liver microsomes are a subcellular fraction often used to study metabolism.)
A short description of data set [5]: Permeability of the compound in pH 5.5 buffer after 4 hrs by PAMPA. It is filed as ADME. The conditions noted are these: PAMPA, pH 5.5; read-out: permeability. The essentials:
as §1
(In general: The PAMPA barrier holds no transporters, so it reflects passive diffusion.)

Another data set concerns the target T3, Cytochrome P450 2A6 (Homo sapiens, UniProt P11509).
T3 sequence (P11509 whole entry): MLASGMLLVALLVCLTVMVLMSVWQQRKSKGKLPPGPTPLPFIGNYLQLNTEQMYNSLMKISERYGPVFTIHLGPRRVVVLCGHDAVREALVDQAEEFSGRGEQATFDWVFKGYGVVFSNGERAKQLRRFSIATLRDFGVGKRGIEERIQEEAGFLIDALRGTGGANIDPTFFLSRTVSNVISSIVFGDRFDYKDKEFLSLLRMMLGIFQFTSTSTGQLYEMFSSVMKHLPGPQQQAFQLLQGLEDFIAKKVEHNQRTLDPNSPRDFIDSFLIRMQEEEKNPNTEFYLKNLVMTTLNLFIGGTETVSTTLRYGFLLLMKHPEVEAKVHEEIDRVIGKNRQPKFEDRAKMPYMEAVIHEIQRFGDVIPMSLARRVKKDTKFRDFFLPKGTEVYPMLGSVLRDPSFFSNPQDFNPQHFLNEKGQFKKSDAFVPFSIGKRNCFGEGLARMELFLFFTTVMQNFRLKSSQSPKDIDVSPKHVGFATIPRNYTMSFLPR
The data set can be described thus: Inhibition of CYP2A6 (unknown origin). The data set is classed as ADME.

Data set [6] can be described thus: Metabolic stability in rat liver microsomes assessed as parent compound remaining. It is filed as ADME, microsome.
A further data set has as its target T4, Cytochrome P450 2C8 (Homo sapiens, UniProt P10632).
T4 sequence (P10632 whole entry): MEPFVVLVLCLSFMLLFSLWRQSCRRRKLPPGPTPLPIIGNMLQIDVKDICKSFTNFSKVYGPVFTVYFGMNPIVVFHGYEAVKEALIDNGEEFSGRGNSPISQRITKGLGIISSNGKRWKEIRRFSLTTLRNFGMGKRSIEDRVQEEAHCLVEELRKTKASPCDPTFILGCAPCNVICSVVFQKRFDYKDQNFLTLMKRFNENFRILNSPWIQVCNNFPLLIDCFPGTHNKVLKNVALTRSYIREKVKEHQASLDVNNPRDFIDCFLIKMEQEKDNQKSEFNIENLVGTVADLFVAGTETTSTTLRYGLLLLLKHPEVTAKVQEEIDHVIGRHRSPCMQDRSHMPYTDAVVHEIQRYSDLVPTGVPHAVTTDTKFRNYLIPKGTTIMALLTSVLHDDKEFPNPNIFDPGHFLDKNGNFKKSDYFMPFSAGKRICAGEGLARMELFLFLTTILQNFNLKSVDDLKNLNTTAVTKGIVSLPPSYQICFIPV
Put plainly: Inhibition of CYP2C8 (unknown origin). The data set is classed as ADME. The following applies: human.

Data on one compound can be found in ChEMBL document CHEMBL4138298, “Synthesis of Novel Tetrahydroisoquinoline CXCR4 Antagonists with Rigidified Side-Chains” (ACS Med Chem Lett, 2018).

Where only a bound is given, the exact number is not on record here.

Sequence of Muscarinic acetylcholine receptor M3 (P20309 whole entry): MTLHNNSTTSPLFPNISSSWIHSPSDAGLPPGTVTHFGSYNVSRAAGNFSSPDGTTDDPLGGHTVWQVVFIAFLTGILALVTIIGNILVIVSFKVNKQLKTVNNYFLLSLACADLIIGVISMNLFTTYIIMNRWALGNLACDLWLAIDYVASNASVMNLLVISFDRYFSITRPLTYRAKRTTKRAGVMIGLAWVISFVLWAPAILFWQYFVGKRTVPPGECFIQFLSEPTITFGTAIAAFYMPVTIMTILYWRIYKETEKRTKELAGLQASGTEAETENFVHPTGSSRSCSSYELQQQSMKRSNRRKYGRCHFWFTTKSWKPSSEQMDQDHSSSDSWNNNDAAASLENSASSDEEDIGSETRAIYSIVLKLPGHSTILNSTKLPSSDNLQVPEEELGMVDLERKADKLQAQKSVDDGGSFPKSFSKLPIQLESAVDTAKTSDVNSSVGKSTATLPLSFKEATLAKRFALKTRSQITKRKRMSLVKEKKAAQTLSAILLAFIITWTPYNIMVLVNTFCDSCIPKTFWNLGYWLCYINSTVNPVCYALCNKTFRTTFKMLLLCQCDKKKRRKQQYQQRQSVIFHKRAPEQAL

As usually defined, the IC50 is the concentration at which inhibition is half-maximal. Regarding `NC/C=C/CN(C[C@H]1Cc2ccccc2CN1)[C@H]1CCCc2cccnc21`, the “inhibition (INH)” value against Cytochrome P450 1A2, against Cytochrome P450 2C19, at Cytochrome P450 2C9, on Cytochrome P450 2B6, against Cytochrome P450 2A6 and on Cytochrome P450 2C8 was “Not Active” in each case. In addition, the half-maximal inhibitory concentration (IC50) in [1] is greater than 16 µM. Moreover, the Stability in data set [2] came out at 11%; in [4], 100%; in data set [6], 34%. In addition, the Papp at 4 h in data set [3] worked out at 830 nm/s; in data set [5], 260 nm/s.
